From PubChem BioAssay
The list is a sample of the results.
Apaf-1 act: activators of human Apaf-1 apoptosome, primary screen, biochemical, DEVD-Rh110 fluorescence, uHTS; 330,000 tested, 0.31% active; Apaf-1 apoptosome caspase-3 activation; active compounds read low; activity change, negative = activation, % at 20 µM;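 active = activity change at or below -40% at 20 µM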
Target sequence (O14727 whole entry, looked up): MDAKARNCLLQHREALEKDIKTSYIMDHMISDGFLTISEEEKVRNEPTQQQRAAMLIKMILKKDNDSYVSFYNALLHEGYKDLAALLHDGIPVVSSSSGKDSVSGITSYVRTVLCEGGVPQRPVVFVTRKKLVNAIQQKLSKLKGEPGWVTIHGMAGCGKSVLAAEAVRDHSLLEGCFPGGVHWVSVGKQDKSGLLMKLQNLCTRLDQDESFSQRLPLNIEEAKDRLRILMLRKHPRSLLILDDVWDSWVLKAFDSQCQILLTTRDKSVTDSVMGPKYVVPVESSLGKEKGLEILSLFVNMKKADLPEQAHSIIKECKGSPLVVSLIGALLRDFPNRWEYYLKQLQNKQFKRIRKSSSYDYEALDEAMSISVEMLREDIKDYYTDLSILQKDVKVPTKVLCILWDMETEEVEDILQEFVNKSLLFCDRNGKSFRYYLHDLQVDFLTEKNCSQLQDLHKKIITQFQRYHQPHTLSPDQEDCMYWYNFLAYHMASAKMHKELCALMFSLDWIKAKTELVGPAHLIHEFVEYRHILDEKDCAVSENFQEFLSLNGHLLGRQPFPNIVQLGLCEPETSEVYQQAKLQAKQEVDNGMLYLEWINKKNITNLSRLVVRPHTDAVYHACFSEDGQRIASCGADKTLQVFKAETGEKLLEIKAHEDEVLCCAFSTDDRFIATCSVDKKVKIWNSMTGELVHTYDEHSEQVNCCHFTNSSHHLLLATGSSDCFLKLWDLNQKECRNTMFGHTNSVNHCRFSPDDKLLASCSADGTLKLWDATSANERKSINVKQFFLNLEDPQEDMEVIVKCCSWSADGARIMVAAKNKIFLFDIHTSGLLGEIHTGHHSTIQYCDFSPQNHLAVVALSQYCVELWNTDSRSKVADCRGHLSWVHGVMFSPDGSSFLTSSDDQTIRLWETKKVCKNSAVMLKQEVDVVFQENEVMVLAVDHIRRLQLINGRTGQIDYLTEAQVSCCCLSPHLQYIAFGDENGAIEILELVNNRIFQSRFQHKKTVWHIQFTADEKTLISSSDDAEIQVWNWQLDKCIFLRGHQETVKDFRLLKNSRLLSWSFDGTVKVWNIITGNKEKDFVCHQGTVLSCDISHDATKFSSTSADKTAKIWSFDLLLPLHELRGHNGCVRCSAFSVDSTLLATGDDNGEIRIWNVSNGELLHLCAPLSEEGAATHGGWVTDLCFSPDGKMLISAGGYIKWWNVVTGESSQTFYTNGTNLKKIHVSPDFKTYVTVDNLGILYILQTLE
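System: Reconstituted apoptosome of Apaf-1, cytochrome c, caspase-9, procaspase-3 | Reagent: dATP, cytochrome c, and (Z-DEVD)2-Rh110 caspase-3 substrate | Times: 30 min compound preincubation and 50 min reaction, both room temperature | Detection: Caspase-3-released Rh110 fluorescence, 540 nm emission, 480 nm excitation | Measure: Caspase-3 activity via Apaf-1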
Rh110 interf act: Rh110 fluorescence interference by putative Apaf-1 activators, confirmation, artefact control for Apaf-1 activator project, biochemical, 20 µM; 980 tested, under 10 active; fluorescence interference (activity change), % at 20 µM, hits read low; quenched caspase reaction, Ex480/Em540; AID 504616, 2011; shares compounds with Apaf-1 act;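 active = mean activity change at or below -40% when tested at 20 µM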
Apaf-1 act conf2: Apaf-1 activators, single-dose retest, confirmation, biochemical, fluorescence, DEVD-Rh110, 20 µM. reconstituted apoptosome caspase-3 activity; active compounds read low. activity change, negative = activation, % at 20 µM. 980 tested, 5% active. shares compounds with Apaf-1 act;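 active = mean activity change at or below -40%, meaning activation of 40% or more, at 20 µM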
Fluor interf act: fluorescence interference of Apaf-1 activator hits, dose response, artefact control for Apaf-1 activator project | fluorescence interference counterscreen, Apaf-1 activator assay | EC50, µM | AID 588592, 2011 | 55 tested, under 10 active | shares compounds with Apaf-1 act; call rule not given here
Each line names hits and unclear results; the compound was inactive in the other large screens (follow-up assays come after a bar, where shown).

C=CCC[C@@H](Cc1ccc(F)cc1)C(=O)OC[C@@H]1CCCN1C(=O)[C@@H](CC=C)CC(=O)N(CCO)Cc1ccccc1	none
CCN(CC(=O)Nc1ccccc1C(F)(F)F)C(=O)c1ccccc1SCC(=O)N1CCCC1	none
O=C(O)CCCNC(=O)C(c1ccccc1)c1ccccc1	none
CN1CCN(c2ccc(NC(=O)c3ccc(-c4ccc(Br)cc4)o3)cc2)CC1	none
CCOc1c(O)ccc(/C=C2\SC(=S)NC2=O)c1[N+](=O)[O-]	none
Cc1ccc(C(=O)N/C(=C\c2ccc(-c3ccccc3[N+](=O)[O-])o2)C(=O)NCCN(C)C)cc1	none
O=S(=O)(c1ccc(NC(=S)Nc2ccc(OC(F)F)cc2)cc1)N1CCOCC1	Apaf-1 act -66 | Rh110 interf act inactive | Apaf-1 act conf2 inactive
Oc1c(Br)cc(C=Nc2ccc3nc(-c4ccccc4)[nH]c3c2)c(O)c1Br	none
Cc1cc(-c2ccc(N=Nc3c(S(=O)(=O)O)cc4cc(S(=O)(=O)O)cc(N)c4c3O)c(C)c2)ccc1N=Nc1c(S(=O)(=O)O)cc2cc(S(=O)(=O)O)cc(N)c2c1O	none
CC1CN(C(=O)c2cccc(S(=O)(=O)NCc3ccccc3)c2)CC(C)O1 (centres undefined)	none
CCCCC[n+]1ccn(C2=C([O-])c3ccccc3C(=O)/C2=N\S(=O)(=O)c2ccc(Cl)cc2)c1	none
COc1cccc2c1C(=O)c1c(O)c3c(c(O)c1C2=O)C[C@@](O)(C(=O)CO)C[C@@H]3O[C@H]1C[C@H](N)[C@H](O)[C@H](C)O1	none
CCOCCCn1c(SCC(=O)Nc2cc(C(C)(C)C)nn2-c2ccccc2)nc2ccccc2c1=O	none
S=C(Nc1ccc(N2CCOCC2)cc1)Nc1ccc2nc(-c3ccco3)c(-c3ccco3)nc2c1	none
O=C1C=C(Nc2ccc(F)cc2)c2ccccc2C1=O	none
COc1ccccc1/C=N/Nc1cc(N(C)C)nc(N(C)C)n1	none
CCOC(=O)c1nn(-c2ccccc2C)c(=O)c2c(N)scc12	none
C=CCNc1nc(Cl)nc(Nc2ccc(OCC)cc2)n1	Apaf-1 act -51 | Rh110 interf act inactive | Apaf-1 act conf2 inactive
CCOC(=O)c1cc(C#N)c(N2CCN(c3ccccn3)CC2)nc1-c1ccccc1	Apaf-1 act -443 | Rh110 interf act inactive | Apaf-1 act conf2 inactive
C#CCOCCOCCOCCNc1nc(N2CCN(C(=O)CCCCCCCCCCNC(=O)[C@H]([C@@H](C)CC)n3cc(CCCCCN)nn3)CC2)nc(N2CCN(C(=O)CCCCCCCCCCNC(=O)[C@@H]([C@H](C)CC)n3cc(CCCCCN)nn3)CC2)n1	none
Cc1cccc2sc(N(CCCN(C)C)C(=O)c3ccc(S(=O)(=O)N4CCc5ccccc5C4)cc3)nc12	none
COc1cc(-c2nc(C(=O)NC3CCN(Cc4ccccc4)CC3)cc3c2[nH]c2ccccc23)cc(OC)c1OC	none
CSc1ccc(CN(C)C(=O)c2cccc(S(=O)(=O)NCc3ccccc3)c2)cc1	none
O=C1C(Cl)=C(N2CCC(C(=O)O)CC2)C(=O)c2ccccc21	none
CCCc1ccc2oc(C(=O)NCCc3nc(C(=O)OCC)cs3)c(C)c2c1	none
COc1ccc(-c2sc3cc4c(cc3c2C#CC2(N)CCCCC2)OCO4)cc1	none
O=C1CC(N2CCN(C3CCc4ccccc4C3)CC2)C(=O)N1c1ccccc1 (centres undefined)	Apaf-1 act -43 | Rh110 interf act inactive | Apaf-1 act conf2 inactive
CC1=NN(c2ccc(F)cc2)C(=O)C1C(c1cccc(O)c1)c1c(C)[nH]n(-c2ccc(F)cc2)c1=O (centres undefined)	none
C#CCOCCOCCOCCNc1nc(N2CCN(C(=O)CCCCCCCCCCNC(=O)Cn3cc(CCCCCN)nn3)CC2)nc(N2CCN(C(=O)CCCCCCCCCCNC(=O)Cn3cc(C[C@@H](C)O)nn3)CC2)n1	none
O=C(NCC(c1ccc(F)cc1)N1CCOCC1)c1cccnc1Sc1ccccc1 (centres undefined)	Apaf-1 act -57 | Rh110 interf act inactive | Apaf-1 act conf2 inactive
Fc1ccc(NC(=S)Nc2cccc3ccccc23)cc1F	none
Cc1cccc(C(=O)N/C(=C\c2ccco2)C(=O)N2CCCC2)c1	Apaf-1 act -134 | Rh110 interf act inactive | Apaf-1 act conf2 inactive
CCN(CC)C(=O)CSc1nc2ccccc2c(=O)n1CC	Apaf-1 act -176 | Rh110 interf act inactive | Apaf-1 act conf2 inactive
CC(C)C(NS(=O)(=O)c1ccc2c(c1)oc(=O)n2C)C(=O)N1CCN(C2CCCCC2)CC1 (centres undefined)	Apaf-1 act -54 | Rh110 interf act inactive | Apaf-1 act conf2 inactive
CC1Cc2ccccc2N1CC(=O)Nc1ccc(S(=O)(=O)N(C)C)cc1 (centres undefined)	Apaf-1 act -444 | Rh110 interf act inactive | Apaf-1 act conf2 inactive
C#CCOCCOCCOCCNc1nc(N2CCN(C(=O)CCCCCCCCCCNC(=O)Cn3cc(C[C@@H](C)O)nn3)CC2)nc(N2CCN(C(=O)CCCCCCCCCCNC(=O)[C@@H]([C@H](C)CC)n3cc(CCCCCN)nn3)CC2)n1	none
O=C(NCCCO)C(=O)NCc1ccncc1	Apaf-1 act -63 | Rh110 interf act -80 | Apaf-1 act conf2 inactive
CCN(CC)CCOC(=O)c1ccc(NC(=O)CCCN2C(=O)S/C(=C/c3ccc(OC)cc3)C2=S)cc1	none
Cc1cc2occ(CC(=O)NC3CCCc4ccccc43)c2cc1C (centres undefined)	Apaf-1 act -164 | Rh110 interf act inactive | Apaf-1 act conf2 inactive
CCSc1nnc2nc3[nH]c4c(C)cccc4c3nn12	Apaf-1 act -76 | Rh110 interf act inactive | Apaf-1 act conf2 inactive
Cc1ccc(S(=O)(=O)NCc2ccc3c(c2)cc(C)n3C)cc1	none
Cc1ccc(SCC(=O)OCC(=O)NCCNC(=O)COC(=O)CSc2ccc(C)c(C)c2)cc1C	none
CC(C)(C)NC[C@H](O)COc1nsnc1N1CCOCC1	none
CCOc1cc(CNc2ccc(N3CCCC3)cc2)cc(Cl)c1OC	none
Cc1[nH][nH]c(=O)c1C(c1ccc(-c2ccc(F)cc2)o1)c1c(C)[nH][nH]c1=O	none
Cc1[nH]c(=O)[nH]c(=O)c1CSCC(=O)OCC(=O)c1ccc(Br)cc1	Apaf-1 act -139 | Rh110 interf act inactive | Apaf-1 act conf2 inactive
O=C1c2ccccc2-c2nnc(-c3ccccc3)cc21	none
COc1cc(OC)c(OC)cc1/C=N/N(C)c1ccccc1	Apaf-1 act -78 | Rh110 interf act inactive | Apaf-1 act conf2 inactive
CCOC(=O)c1c(-c2ccc(-c3ccccc3)cc2)csc1NC(=O)CNCCN(C)C	none
C#CCOCCOCCOCCNc1nc(N2CCN(C(=O)[C@H](CCCCN)n3cc(CCCC)nn3)CC2)nc(N2CCN(C(=O)[C@H](CCCCN)n3cc(CCCC)nn3)CC2)n1	none
C=CCn1c(N)c(C(=O)OC(C)(C)C)c2nc3ccccc3nc21	none
COc1cc(C)c(NC(=O)COc2ccc3c(c2)CCC3)cc1OC	Apaf-1 act -284 | Rh110 interf act inactive | Apaf-1 act conf2 inactive
O=C(c1ccccc1)c1ccc(OCC(O)CNC2CCCc3ccccc32)cc1 (centres undefined)	none
CC(C)N1CCc2c(sc(NC(=O)c3cc(-c4cccs4)nc4ccccc34)c2C(N)=O)C1	none
O=C(N/N=C/c1c(F)cccc1Cl)C1CC1	Apaf-1 act -142 | Rh110 interf act inactive | Apaf-1 act conf2 inactive
Nc1c(Br)cc(Br)cc1CNC1CCC(O)CC1 (centres undefined)	none
CCOC(=O)c1ccc(-n2[nH]c(-c3ccccc3)cc2=O)cc1	none
CCOC(=O)c1cc2cc3ccccc3cc2[nH]1	none
NC1=Nc2cccc3cccc1c23	none
